From ChEMBL document CHEMBL4680311, “Synthesis, characterization, in vitro SAR study, and preliminary in vivo toxicity evaluation of naphthylmethyl substituted bis-imidazolium salts” (Bioorg Med Chem, 2021)

What was measured:
NCI-H460 [1] = assay: Cytotoxicity against human NCI-H460 cells assessed as cell growth inhibition measured after 72 hrs by MTT assay; assay type: functional, cell-based; conditions: NCI-H460, 72 h
Procedure, shortened: (§1)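 Cells kept in RPMI 1640 with 10% FBS at 37 °C, 5% CO₂, passaged every 2–3 days; grown to confluence, seeded at 5,000–7,000 cells/well depending on line, incubated 24 h. Compounds dissolved in 1% DMSO, diluted in medium to 1, 4, 16, 32 μM (6 replicates each), 72 h exposure. MTT 3–4 h, medium aspirated, DMSO added, 15 min, OD 540 nm; IC50 relative to untreated cells.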

NCI-H1975 = assay: Cytotoxicity against human NCI-H1975 cells assessed as cell growth inhibition measured after 72 hrs by MTT assay; assay type: functional, cell-based; conditions: NCI-H1975, 72 h; procedure, shortened: as §1
HCC827 = assay: Cytotoxicity against human HCC827 cells assessed as cell growth inhibition measured after 72 hrs by MTT assay; assay type: functional, cell-based; conditions: HCC827, 72 h; procedure, shortened: as §1
A549 [2] = assay: Cytotoxicity against human A549 cells assessed as cell growth inhibition measured after 72 hrs by MTT assay; assay type: functional, cell-based; conditions: A549, 72 h; procedure, shortened: as §1
A549 [3] = assay: Antiproliferative activity against human A549/ATCC cells assessed as cell growth at 10 uM incubated for 48 hrs by sulforhodamine B assay relative to control; assay type: functional; conditions: read-out: Activity
Procedure, shortened: (§2)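 NCI DTP NCI-60 one-dose screen on the NSCLC panel. Cells were seeded at densities set by doubling rate and incubated 24 h. They were then exposed to a single 10 μM dose for 48 h. Each value is a growth percentage relative to the initial cell population: positive means net growth, negative means net cell kill.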

EKVX [4] = assay: Antiproliferative activity against human EKVX cells assessed as cell growth at 10 uM incubated for 48 hrs by sulforhodamine B assay relative to control; assay type: functional; conditions: read-out: Activity; procedure, shortened: as §2
HOP-62 [5] = assay: Antiproliferative activity against human HOP-62 cells assessed as cell growth at 10 uM incubated for 48 hrs by sulforhodamine B assay relative to control; assay type: functional; conditions: read-out: Activity; procedure, shortened: as §2
HOP-92 [6] = assay: Antiproliferative activity against human HOP-92 cells assessed as cell growth at 10 uM incubated for 48 hrs by sulforhodamine B assay relative to control; assay type: functional; conditions: read-out: Activity; procedure, shortened: as §2
NCI-H226 [7] = assay: Antiproliferative activity against human NCI-H226 cells assessed as cell growth at 10 uM incubated for 48 hrs by sulforhodamine B assay relative to control; assay type: functional; conditions: read-out: Activity; procedure, shortened: as §2
NCI-H23 [8] = assay: Antiproliferative activity against human NCI-H23 cells assessed as cell growth at 10 uM incubated for 48 hrs by sulforhodamine B assay relative to control; assay type: functional; conditions: read-out: Activity; procedure, shortened: as §2
NCI-H322M [9] = assay: Antiproliferative activity against human NCI-H322M cells assessed as cell growth at 10 uM incubated for 48 hrs by sulforhodamine B assay relative to control; assay type: functional; conditions: read-out: Activity; procedure, shortened: as §2
NCI-H460 [10] = assay: Antiproliferative activity against human NCI-H460 cells assessed as cell growth at 10 uM incubated for 48 hrs by sulforhodamine B assay relative to control; assay type: functional; conditions: read-out: Activity; procedure, shortened: as §2
NCI-H522 [11] = assay: Antiproliferative activity against human NCI-H522 cells assessed as cell growth at 10 uM incubated for 48 hrs by sulforhodamine B assay relative to control; assay type: functional; conditions: read-out: Activity; procedure, shortened: as §2
A549 [12] = assay: Growth inhibition of human A549/ATCC cells incubated for 48 hrs by sulforhodamine B assay; assay type: functional; conditions: read-out: LC50 (the source's name)
Procedure, shortened: (§3)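 NCI DTP NCI-60 five-dose screen, same procedure as the one-dose assay: 24 h preincubation, then 48 h exposure. Five tenfold-spaced concentrations were used, from 100 μM to 10 nM or from 25 μM to 2.5 nM depending on compound. GI50, TGI and LC50 were read from growth-percentage curves relative to control cells.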

EKVX [13] = assay: Growth inhibition of human EKVX cells incubated for 48 hrs by sulforhodamine B assay; assay type: functional; procedure, shortened: as §3
HOP-62 [14] = assay: Growth inhibition of human HOP-62 cells incubated for 48 hrs by sulforhodamine B assay; assay type: functional; procedure, shortened: as §3
HOP-92 [15] = assay: Growth inhibition of human HOP-92 cells incubated for 48 hrs by sulforhodamine B assay; assay type: functional; procedure, shortened: as §3
NCI-H226 [16] = assay: Growth inhibition of human NCI-H226 cells incubated for 48 hrs by sulforhodamine B assay; assay type: functional; procedure, shortened: as §3
NCI-H23 [17] = assay: Growth inhibition of human NCI-H23 cells incubated for 48 hrs by sulforhodamine B assay; assay type: functional; procedure, shortened: as §3
NCI-H322M [18] = assay: Growth inhibition of human NCI-H322M cells incubated for 48 hrs by sulforhodamine B assay; assay type: functional; procedure, shortened: as §3
NCI-H460 [19] = assay: Growth inhibition of human NCI-H460 cells incubated for 48 hrs by sulforhodamine B assay; assay type: functional; procedure, shortened: as §3
NCI-H522 [20] = assay: Growth inhibition of human NCI-H522 cells incubated for 48 hrs by sulforhodamine B assay; assay type: functional; procedure, shortened: as §3
[21] = Toxicity in C57BL/6 mouse assessed as body weight loss at 20 mg/kg, ip administered on day 0, 7, 14 and 29 relative to control; assay type: organism-based; conditions: in vivo, 96 h, time 4 day
Procedure, shortened: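 Male C57BL/6 mice, 8 weeks old, acclimated 5 days, 12 h light/dark, 3 per cage, n = 3. Mice got 100 μL of 4 mg/mL drug in 20% 2-HPβCD in sterile PBS, about 20 mg/kg assuming 20 g, IP on days 0, 7, 14 and 29 (1 h before sacrifice). Vehicle mice were dosed IP on days 0, 7, 14, 21, 25 and 29. Weight and behaviour were checked daily; sacrifice was on day 29.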

[22] = Toxicity in C57BL/6 mouse assessed as body weight loss recovery measured after second and third injection at 20 mg/kg, ip administered on day 0, 7, 14 and 29 relative to control; assay type: organism-based; conditions: in vivo, 96 h, time 4 day
Procedure, shortened: (§4)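 Male C57BL/6 mice, eight weeks old, acclimated 5 days, 3 per cage, 12 h light/dark, food and water ad libitum. IP injection of 100 μL of a 4 mg/mL solution in 20% 2-HPβCD sterile PBS (~20 mg/kg assuming 20 g mouse) on days 0, 7, 14, 29. Vehicle mice got 2-HPβCD on days 0, 7, 14, 21, 25, 29. Weighed and observed daily; sacrificed day 29.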

[23] = Toxicity in C57BL/6 mouse assessed as body weight gain at 20 mg/kg, ip administered on day 0, 7, 14 and 29; assay type: organism-based; conditions: in vivo, 96 h, time 4 day; procedure, shortened: as §4
[24] = Toxicity in C57BL/6 mouse assessed as body weight loss measured on day 6 at 20 mg/kg, ip administered on day 0, 7, 14 and 29; conditions: in vivo

c1ccc2cc(Cn3cc[n+](CCCCn4cc[n+](Cc5ccc6ccccc6c5)c4)c3)ccc2c1
IC50 (NCI-H460 [1]): 4 µM | IC50 (NCI-H1975): 11 µM | IC50 (HCC827): 13 µM | IC50 (A549 [2]): 4 µM | growth at 10 µM (A549 [3]): 49.3% | growth at 10 µM (EKVX [4]): 58.1% | growth at 10 µM (HOP-62 [5]): 54.8% | growth at 10 µM (HOP-92 [6]): 68.4% | growth at 10 µM (NCI-H226 [7]): 82% | growth at 10 µM (NCI-H23 [8]): 44% | growth at 10 µM (NCI-H322M [9]): 90% | growth at 10 µM (NCI-H460 [10]): 38.2% | growth at 10 µM (NCI-H522 [11]): 43.4%

[Br-].[Br-].c1ccc2cc(Cn3cc[n+](CCCCCCCCCCn4cc[n+](Cc5ccc6ccccc6c5)c4)c3)ccc2c1
IC50 (NCI-H460 [1]): < 1 µM | IC50 (NCI-H1975): 2 µM | IC50 (HCC827): 7 µM | IC50 (A549 [2]): < 1 µM | growth at 10 µM (A549 [3]): 18.6% | growth at 10 µM (EKVX [4]): 13.7% | growth at 10 µM (HOP-62 [5]): -4.86% | growth at 10 µM (HOP-92 [6]): -23.6% | growth at 10 µM (NCI-H226 [7]): 39.5% | growth at 10 µM (NCI-H23 [8]): 5.67% | growth at 10 µM (NCI-H322M [9]): 34.5% | growth at 10 µM (NCI-H460 [10]): 11% | CC50 (A549 [12]): 50.3 µM | GI50 (EKVX [13]): 442 nM | LC50 (EKVX [13]): 58.4 µM | GI50 (HOP-62 [14]): 1090 nM | LC50 (concentration giving 50% net cell kill) (HOP-62 [14]): 44.5 µM | GI50 (HOP-92 [15]): 396 nM | LC50 (concentration giving 50% net cell kill) (HOP-92 [15]): 15.2 µM | GI50 (NCI-H226 [16]): 918 nM | LC50 (NCI-H226 [16]): > 100 µM | TGI (NCI-H226 [16]): 13.6 µM | GI50 (NCI-H23 [17]): 445 nM | LC50 (NCI-H23 [17]): 39.9 µM | GI50 (NCI-H322M [18]): 3.55 µM | LC50 (concentration giving 50% net cell kill) (NCI-H322M [18]): 48.1 µM | TGI (NCI-H322M [18]): 18.4 µM | GI50 (NCI-H460 [19]): 376 nM | LC50 (concentration giving 50% net cell kill) (NCI-H460 [19]): 45.9 µM | TGI (NCI-H460 [19]): 10.1 µM | GI50 (NCI-H522 [20]): 436 nM | CC50 (NCI-H522 [20]; read-out: LC50 (the source's name)): 5.95 µM | Activity [21]: 4% | Activity [22]: Toxic | Activity [23]: Toxic | body weight loss at 96 h [24]: 10%

c1ccc2cc(Cn3cc[n+](Cn4cc[n+](Cc5ccc6ccccc6c5)c4)c3)ccc2c1
IC50 (NCI-H460 [1]): 16 µM | IC50 (NCI-H1975): > 30 µM | IC50 (HCC827): > 30 µM | IC50 (A549 [2]): > 30 µM | growth at 10 µM (A549 [3]): 70.8% | growth at 10 µM (EKVX [4]): 89.4% | growth at 10 µM (HOP-62 [5]): 84.2% | growth at 10 µM (HOP-92 [6]): 67% | growth at 10 µM (NCI-H226 [7]): 92.6% | growth at 10 µM (NCI-H23 [8]): 88.3% | growth at 10 µM (NCI-H322M [9]): 87.6% | growth at 10 µM (NCI-H522 [11]): 51%

c1ccc2cc(Cn3cc[n+](CCCn4cc[n+](Cc5ccc6ccccc6c5)c4)c3)ccc2c1
IC50 (NCI-H460 [1]): 20 µM | IC50 (NCI-H1975): > 30 µM | IC50 (HCC827): > 30 µM | IC50 (A549 [2]): 22 µM | growth at 10 µM (A549 [3]): 62.3% | growth at 10 µM (EKVX [4]): 82.7% | growth at 10 µM (HOP-62 [5]): 67.2% | growth at 10 µM (HOP-92 [6]): 67.5% | growth at 10 µM (NCI-H226 [7]): 81.9% | growth at 10 µM (NCI-H23 [8]): 77.8% | growth at 10 µM (NCI-H322M [9]): 84.4% | growth at 10 µM (NCI-H460 [10]): 75.3% | growth at 10 µM (NCI-H522 [11]): 56.6%

c1ccc2cc(Cn3cc[n+](CCn4cc[n+](Cc5ccc6ccccc6c5)c4)c3)ccc2c1
IC50 (NCI-H460 [1]): 14 µM | IC50 (NCI-H1975): > 30 µM | IC50 (HCC827): > 30 µM | IC50 (A549 [2]): > 30 µM | growth at 10 µM (A549 [3]): 64.1% | growth at 10 µM (EKVX [4]): 91.4% | growth at 10 µM (HOP-62 [5]): 86% | growth at 10 µM (HOP-92 [6]): 79.2% | growth at 10 µM (NCI-H226 [7]): 82.7% | growth at 10 µM (NCI-H23 [8]): 88.9% | growth at 10 µM (NCI-H322M [9]): 86.4%
